Data from ChEMBL document CHEMBL1144804, “Sesquiterpene quinones and related metabolites from Phyllosticta spinarum, a fungal strain endophytic in Platycladus orientalis of the Sonoran Desert” (J Nat Prod, 2008).
Calls of active or inactive are those of the source. No cut-off for these calls is given here.

Key:
Assay type in all cases: functional, cell-based
[1] = Antiproliferative activity against human PC3M cells by MTT assay; details: PC-3M
Outline: (§1)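 Cells were exposed to serial dilutions of DMSO-dissolved samples for 72 h in RPMI 1640 with 10% fetal bovine serum and glutamax. Viability was read by the tetrazolium (MTT) colorimetric assay as inhibition of proliferation.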

NCI-H460 = test: Antiproliferative activity against human NCI-H460 cells by MTT assay; outline: as §1
SF-268 = test: Antiproliferative activity against human SF268 cells by MTT assay; outline: as §1
MIA PaCa-2 = test: Antiproliferative activity against human MIAPaCa2 cells by MTT assay; outline: as §1
PC-3M [2] = test: Induction of apoptosis in human PC3M cells assessed as accumulation at subG1 phase at 2.5 to 10 uM after 24 hrs by flow cytometry
Outline: (§2)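 PC-3M cells at about 75% confluency were seeded at 2.5 × 10^5 cells/well and left to reattach overnight at 37 °C in 5% CO2. They were then treated for 24 h in RPMI 1640 with 10% FBS, penicillin 100 IU/mL, streptomycin 50 µg/mL and Glutamax 2 mM. Controls were 0.1% DMSO (negative) and 0.5 µg/mL nocodazole (positive). Floating and adherent cells were pooled, PBS-washed, stained for DNA content with Guava cell cycle reagent, and scored as % sub-G1 by flow cytometry.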

MCF7 = test: Antiproliferative activity against human MCF7 cells by MTT assay; outline: as §1
NIH3T3 [3] = test: Induction of apoptosis in mouse NIH3T3 cells assessed as accumulation at subG1 phase at 2.5 to 10 uM after 24 hrs by flow cytometry
NIH3T3 [4] = test: Induction of apoptosis in mouse NIH3T3 cells assessed as accumulation at subG1 phase at 0.5 ug/ml after 24 hrs by flow cytometry
PC-3M [5] = test: Induction of apoptosis in human PC3M cells assessed as accumulation at subG1 phase at 0.5 ug/ml after 24 hrs by flow cytometry; outline: as §2

Row | Structure (SMILES) | IC50 [1] | IC50 (NCI-H460) | IC50 (SF-268) | IC50 (MIA PaCa-2) | Activity (PC-3M [2]) | IC50 (MCF7) | Activity (NIH3T3 [3]) | Activity (NIH3T3 [4]) | Activity (PC-3M [5])
1 | COc1cccc2c1C(=O)c1c(O)c3c(c(O)c1C2=O)C[C@@](O)(C(=O)CO)C[C@@H]3O[C@H]1C[C@H](N)[C@H](O)[C@H](C)O1 [DOXORUBICIN] | 1110 nM | 10 nM | – | – | – | – | – | – | –
2 | C=C1CC[C@H]2C(C)(C)CCC[C@]2(C)[C@H]1CC1=C(O)C(=O)C(CO)=CC1=O [TAURANIN] | 3500 nM | 4300 nM | 1800 nM | 2800 nM | Active | 1500 nM | Active | – | –
3 | COC(=O)Nc1nc2cc(C(=O)c3cccs3)ccc2[nH]1 | – | – | – | – | – | – | – | Active | Active
